Bioassay records deposited in PubChem BioAssay by several laboratories.
Most compounds without a hit are left out; they make up all but 4.9% or so of the library.
STAT3 inh-1 – inhibitors of IL-6 induced STAT3 signaling | inhibition, % at 5.5 µM | U3A cells, IL-6 STAT3-luciferase reporter, luminescence; host cell line lacks STAT1 | AID 862 | 190,000 compounds, 0.89% hits;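 active = inhibition above the mean inhibition across all screened compounds plus 3 SD, cut at about 44% in these data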;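 also: 0% = DMSO only wells and 100% = 100 µM nifuroxazide control wells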
STAT3 act-1 – STAT3 signaling activation | U3A cells, IL-6 STAT3-luciferase reporter, luminescence; 100% = signal with IL-6 EC80 alone | activation (% of control), % at 5.6 µM | 190,000 compounds, 0.91% hits;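 active = activation above the screen-wide mean of compound activation plus 3 SD, cut at about 130% in these data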;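 also: 0% = background luminescence of wells with medium and substrate only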
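Material: STAT1-lacking human U3A cells, STAT3 luciferase reporter | Benchmarks: IL-6-only wells as 100% reference | Probe or stimulus: IL-6 (33 ng/mL) | Timing: Compound 1 h, then IL-6 6 h at 37 °C | Detection: Luminescence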
NF-kB expr up – NF-kB expression increase, human neuronal cells. NF-kB reporter expression; active compounds read high. fold change at 12.5 µM. 190,000 compounds, 1.6% hits. AID 1239; in the data active = fold change above about 3.3
STAT1 inh – reduces IFN-gamma driven STAT1 reporter signal. AID 920. 200,000 compounds, 0.35% hits. inhibition, % at 5.5 µM. NIH 3T3 STAT1-luciferase reporter, luminescence;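 active = inhibition above a set limit, the mean inhibition across all tested compounds plus 3 SD, cut at about 34% in these data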;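 also: 0% = IFN-gamma with DMSO and 100% = IFN-gamma with 300 µM nifuroxazide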
STAT1 act-1 – STAT1 signaling activation | NIH 3T3 STAT1-luciferase reporter, IFN-gamma, luminescence; 100% = IFN-gamma alone, no compound | activation (% of control), % at 5.5 µM | 200,000 compounds, 2.6% hits;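 active = activation above the screen-wide mean activation plus 3 SD, cut at about 130% in these data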;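 also: raw ratio to IFN-gamma control signal so 100% means no change and 0% no light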
APP 5'UTR act – APP 5'UTR luciferase reporter activation. SH-SY5Y APP 5'UTR luciferase reporter, luminescence; zero percent = DMSO vehicle wells. activation, % at 2 µM. 190,000 compounds, 1% hits. AID 1276;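 active = activation above a set limit, based on mean plus 3 SD of controls, cut at about 140% in these data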
STAT3 inh-2 – confirmation of STAT3 signaling inhibitors | 1,200 compounds, 45% hits | inhibition, % at 5.7 µM | U3A cells, IL-6 STAT3 luciferase reporter, luminescence; cell line lacks STAT1 | shares compounds with STAT3 inh-1;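 active = inhibition above the hit cutoff computed for the primary STAT3 screen, cut at about 44% in these data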;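 also: 0% = IL-6 plus DMSO and 100% = IL-6 plus nifuroxazide control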
NFkB inh 2 – inhibits NF-kappaB, counter-screen to STAT3 inhibitors; shares compounds with STAT3 inh-1; AID 1308; inhibition, % at 5.7 µM; HEK293T NF-kB luciferase reporter, TNF-alpha induced; 1,200 compounds, 36% hits;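 active = inhibition above the mean of solvent-only control wells plus 3 SD, cutoff set per campaign, cut at about 13% in these data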;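 also: 0% = TNF-alpha with DMSO and 100% = TNF-alpha with MG high control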
STAT1 inh STAT3c – counter-screen for STAT3 inhibitors: STAT1 inhibition. shares compounds with STAT3 inh-1. NIH 3T3 STAT1-luciferase reporter, IFN-gamma induced, luminescence. inhibition, % at 5.7 µM. 1,200 compounds, 27% hits;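 active = inhibition above the mean plus 3 SD of solvent-only control wells, limit set per screening run, cut at about 16% in these data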;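 also: 0% = DMSO with IFN-gamma and 100% = nifuroxazide control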
STAT3 act-2 – confirmation of STAT3 signaling activators. shares compounds with STAT3 act-1. U3A STAT3-luciferase reporter, IL-6 potentiation, luminescence; U3A cells lack STAT1; 100 means same as IL-6 alone. potentiation (% of control), % at 5.7 µM. 1,200 compounds, 64% hits;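 active = percent activation of the STAT3 luciferase reporter above a set limit taken from the earlier primary screen, cut at about 130% in these data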;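 also: 0% = background signal of medium plus substrate and 100% = median of IL-6 with DMSO wells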
NFkB act STAT3ct – NF-kappaB activation in STAT3 activator counter-screen; human cells, NF-kappaB reporter activation; activation (% of control), % at 5.7 µM; shares compounds with STAT3 act-1; AID 1309; 1,200 compounds, 11% hits; in the data active = activation above about 120%;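 also: reporter induced by TNF-alpha stimulation; 100% = median of stimulated DMSO wells and 0% = no signal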
STAT1 act-2 – STAT1 activation in STAT3 activator counter-screen | NIH 3T3 STAT1-luciferase reporter, IFN-gamma, luminescence | activation (% of control), % at 5.7 µM | shares compounds with STAT3 act-1 | 1,200 compounds, 13% hits;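 active = activation above the solvent-only control well mean plus 3 SD, set per screening run, cut at about 120% in these data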;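 also: 100% = IFN-gamma with DMSO median signal so 100% means no change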
* marks the source's active call; other numbers are inactive results; nt = no result shown.

SMILES	STAT3 inh-1	STAT3 act-1	NF-kB expr up	STAT1 inh	STAT1 act-1	APP 5'UTR act	others
CC(C)C(C)(NC(=O)c1cccn(Cc2ccc3c(c2)OC(F)(F)O3)c1=O)C(N)=O (centres undefined)	9.8	101.8	0.82	-2.8	101.8	-1.8
CCCCn1c(=O)c(C(=O)Nc2ccccc2)c(O)c2ccccc21	-60.7	154.0*	1.05	-5.3	103.1	-19.6	STAT3 act-2=161.1*;NFkB act STAT3ct=106.6;STAT1 act-2=102.5
CCn1nc(-c2ccccc2)nc2c(=O)n(C)c(=O)nc1-2	62.1*	51.7	0.98	-4.6	105.5	-3.8	STAT3 inh-2=74.5*;NFkB inh 2=48.9*;STAT1 inh STAT3c=41.1*
CC(C)c1oc(=O)cc2c1[C@@H](O)[C@H]1OC(=O)[C@@]3(C)CC[C@@H](O)[C@@]2(C)C13 (some centres undefined)	-5.2	102.0	3.31*	13.4	87.8	22.4
CN1C(=O)/C(=C\c2ccc(N3CCCCC3)o2)C(=O)NC1=S	10.3	98.9	2.24	-42.0	132.8*	13.6
CNc1cc(Cl)c2nonc2c1[N+](=O)[O-]	-9.0	111.7	0.91	-49.5	141.3*	-84.5
CNC(=O)Oc1cccc(-c2cn3cc(Cl)ccc3n2)c1	92.4*	20.7	8.18*	-19.6	117.3	170.1*	STAT3 inh-2=81.5*;NFkB inh 2=8.7;STAT1 inh STAT3c=-20.3
CCC(CC)NCc1c[nH]c2ccccc12	-51.4	146.1*	1.36	12.5	86.8	14.2	STAT3 act-2=163.5*;NFkB act STAT3ct=111.9;STAT1 act-2=101.0
COc1cc(CC2(CCc3ccncc3)C(=O)N(C)C(=O)N(C)C2=O)cc(OC)c1OC	1.8	100.2	1.06	4.0	94.8	-14.1
O=c1[nH]c(=O)n(Cc2ccccc2Cl)c(O)c1/C=C1/C=CC=N1	-42.6	138.9*	1.67	1.0	98.7	-44.6	STAT3 act-2=123.6;NFkB act STAT3ct=105.8;STAT1 act-2=102.4
Cc1cc(C)cc(N2C(=O)NC(=O)/C(=C/c3cccn3-c3ccc(Cl)cc3)C2=O)c1	-2.1	105.0	1	15.7	85.8	-17.8
CSc1ccc(C(=O)C2CCCN(Cc3cc4ccccc4[nH]3)C2)cc1 (centres undefined)	-49.1	140.7*	1.11	22.0	80.0	0.3	STAT3 act-2=148.9*;NFkB act STAT3ct=101.0;STAT1 act-2=88.2
O/N=C/c1c[nH]c2ccccc12	-27.2	126.7	1.13	2.0	98.2	-4.5
O=C1NC(=O)C(=Cc2ccc(Oc3ccc([N+](=O)[O-])cc3)cc2)C(=O)N1	11.9	98.6	1.21	-11.9	109.1	16.8
COc1ccc(N/N=C/c2c(O)n(-c3ccc(C)c(C)c3)c(=O)[nH]c2=O)cc1	47.5*	60.5	1.66	17.3	83.9	-0.3	STAT3 inh-2=15.5;NFkB inh 2=-0.7;STAT1 inh STAT3c=5.2
Cc1cc(C(=O)C[N+]23CCN(CC2)CC3)c(C)n1-c1ccc(Br)cc1	-4.1	106.7	1.19	-2.4	101.9	23.4
CCCCn1c(C)c(C(=O)O)c2cc(OC)ccc21	52.3*	59.8	1.06	1.3	98.8	14.5	STAT3 inh-2=35.2;NFkB inh 2=-8.7;STAT1 inh STAT3c=-18.2
O=C(Nc1ccncc1)c1cccn(Cc2ccccc2)c1=O	78.9*	39.7	0.95	12.2	86.8	10.3	STAT3 inh-2=74.2*;NFkB inh 2=16.8*;STAT1 inh STAT3c=9.3
CC(C)c1oc(=O)cc2c1[C@@H](O)[C@H]1OC(=O)[C@@]3(C)C[C@@H](O)[C@@H](O)[C@@]2(C)C13 (some centres undefined)	23.3	78.2	6.99*	19.5	82.3	16.9
Cc1cc(C)cc(N2C(=O)NC(=O)/C(=C\c3cccn3-c3ccccc3)C2=O)c1	-3.0	105.8	1.11	21.2	80.9	-13.3
COc1ccc(-c2cc(=O)c3c(OC)c(OC)c(OC)cc3o2)cc1	nt	nt	0.82	-6.2	104.5	1.8
CCCCCCN=C(C)c1c(O)n(Cc2ccccc2)c(=O)[nH]c1=O	0.6	100.4	0.89	-4.2	100.8	-8.8
C[C@H]1CCC[C@@H](O)CCC/C=C/c2cc(O)cc(O)c2C(=O)O1	59.8*	53.7	1.28	-8.7	107.9	-3.1	STAT3 inh-2=47.6*;NFkB inh 2=9.3;STAT1 inh STAT3c=-0.5
COc1ccc(-c2nc3ccccc3c(=O)n2-c2ccc(OC)cc2)cc1	2.8	100.6	0.91	7.5	91.2	10.1
Cc1cccc(N2C(=O)NC(=O)/C(=C\c3cccn3-c3ccc(Cl)cc3)C2=O)c1	-13.3	110.9	1	34.2*	68.8	-2.6
SMILES	STAT3 inh-1	STAT3 act-1	NF-kB expr up	STAT1 inh	STAT1 act-1	APP 5'UTR act	others
COc1ccc(N/N=C/c2c(O)n(-c3cccc(C)c3)c(=O)[nH]c2=O)cc1	16.7	89.2	1.26	27.7	73.1	18.5
COc1ccccc1NC1(C#N)CCCCC1	-3.7	102.7	1.11	8.4	92.2	-18.2
CCN(CC)S(=O)(=O)N1CCC(C(=O)N2CCC3(CC2)OCCO3)CC1	12.6	91.4	1.32	12.4	88.0	15.9
CCCCN1C(=O)NC(=O)C2(Cc3c(nc4ccccn4c3=O)N3CCc4ccccc4C32)C1=O (centres undefined)	-44.4	141.7*	0.54	-1.0	100.9	7.5	STAT3 act-2=142.9*;NFkB act STAT3ct=106.4;STAT1 act-2=102.9
CC1CCC[C@H](O)CCCCCc2cc(O)cc(O)c2C(=O)O1 (some centres undefined)	15.3	88.5	1.04	4.4	96.0	-4.0
N#CCCn1cc(C(=O)Nc2ccccc2Br)c(-c2ccc3c(c2)OCCO3)n1	1.0	98.0	1.33	6.7	93.8	-0.8
CN1/C(=C\C=C\C2=[N+](C)c3ccc4ccccc4c3C2(C)C)C(C)(C)c2ccccc21	103.1*	20.0	0.16	72.0*	35.7	-94.9
CC(C)C(=O)NC(Oc1ccccc1Cl)C(Cl)(Cl)Cl (centres undefined)	0.3	101.5	1.07	6.2	93.8	-4.6
C=CCN(CC=C)Cc1c[nH]c2ccccc12	-46.4	146.7*	1.22	0.1	99.9	12.1	STAT3 act-2=133.7*;NFkB act STAT3ct=106.7;STAT1 act-2=84.2
